Like-named read-outs stand apart in the source and are kept apart here.
How the values were obtained:
Jurkat = test: MTT anti-proliferative assay; type: cell-based, human; settings: read-out: IC50 ± SD, Jurkat
KG-1a = test: MTT anti-proliferative assay; type: cell-based, human; settings: read-out: IC50 ± SD, KG-1a
K-562 = test: MTT anti-proliferative assay; type: cell-based, human; settings: read-out: IC50 ± SD, K-562
EGFR = EGFR (Homo sapiens, UniProt P00533); test: EGFR kinase assay; type: biochemical
c-Src = c-Src (Homo sapiens, UniProt P12931); test: Src kinase assay; type: biochemical
STAT3 = STAT3 activation assay; type: cell-based, human; settings: K-562 cells, 10 μM, 24 h, nuclear extracts
In short: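 K562 cells seeded overnight in 10 cm plates, then given vehicle, test compound (10 μM) or WP1066 (positive control) for 24 h. Nuclear fractions extracted by kit. STAT3 activation measured in nuclear extracts by TransAM STAT3 ELISA per manufacturer. Mean ± SD of three independent experiments, each in triplicate.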

IL-6 = IL-6 ELISA in K-562 cells; type: cell-based, human; settings: Homo sapiens, K562, 24 h, read-out: IL-6 protein levels (% of control)
In short: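 K-562 cells exposed 24 h to vehicle (DMSO), test compound at 10 μM or dexamethasone (positive control). IL-6 secreted into cell-free supernatant quantified by human IL-6 ELISA kit. Expressed as % of vehicle control, mean ± SD of three independent experiments, each in triplicate. Time course: in 12-well plates, medium changed when compound (10 μM) added, and media sampled at 0, 1, 4, 8, 12, 24, 48 h.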

SR cell line = test: NCI in vitro one dose anticancer assay; type: cell-based; settings: Homo sapiens, 48 h, read-out: % growth inhibition
In short: (§1)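 NCI protocol. Test compound added once at 10−5 M to ~60 human tumour lines from nine subpanels. Incubated 48 h at 37 °C, 5% CO2, 95% air, 100% relative humidity. Endpoint by sulforhodamine B protein staining with spectrophotometric absorbance. Growth of treated cells reported as percent of untreated cells.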

RPMI-8226 cell line = test: NCI in vitro one dose anticancer assay; type: cell-based; settings: Homo sapiens, RPMI-8226, 48 h, read-out: % growth inhibition
In short: as §1

[1] = read-out: EGFR (IC50 μM), PGT substrate, ATP 50 μM
[2] = read-out: Src (IC50 μM), PGT substrate, ATP 50 μM

EGFR, sequence (P00533 25-1210): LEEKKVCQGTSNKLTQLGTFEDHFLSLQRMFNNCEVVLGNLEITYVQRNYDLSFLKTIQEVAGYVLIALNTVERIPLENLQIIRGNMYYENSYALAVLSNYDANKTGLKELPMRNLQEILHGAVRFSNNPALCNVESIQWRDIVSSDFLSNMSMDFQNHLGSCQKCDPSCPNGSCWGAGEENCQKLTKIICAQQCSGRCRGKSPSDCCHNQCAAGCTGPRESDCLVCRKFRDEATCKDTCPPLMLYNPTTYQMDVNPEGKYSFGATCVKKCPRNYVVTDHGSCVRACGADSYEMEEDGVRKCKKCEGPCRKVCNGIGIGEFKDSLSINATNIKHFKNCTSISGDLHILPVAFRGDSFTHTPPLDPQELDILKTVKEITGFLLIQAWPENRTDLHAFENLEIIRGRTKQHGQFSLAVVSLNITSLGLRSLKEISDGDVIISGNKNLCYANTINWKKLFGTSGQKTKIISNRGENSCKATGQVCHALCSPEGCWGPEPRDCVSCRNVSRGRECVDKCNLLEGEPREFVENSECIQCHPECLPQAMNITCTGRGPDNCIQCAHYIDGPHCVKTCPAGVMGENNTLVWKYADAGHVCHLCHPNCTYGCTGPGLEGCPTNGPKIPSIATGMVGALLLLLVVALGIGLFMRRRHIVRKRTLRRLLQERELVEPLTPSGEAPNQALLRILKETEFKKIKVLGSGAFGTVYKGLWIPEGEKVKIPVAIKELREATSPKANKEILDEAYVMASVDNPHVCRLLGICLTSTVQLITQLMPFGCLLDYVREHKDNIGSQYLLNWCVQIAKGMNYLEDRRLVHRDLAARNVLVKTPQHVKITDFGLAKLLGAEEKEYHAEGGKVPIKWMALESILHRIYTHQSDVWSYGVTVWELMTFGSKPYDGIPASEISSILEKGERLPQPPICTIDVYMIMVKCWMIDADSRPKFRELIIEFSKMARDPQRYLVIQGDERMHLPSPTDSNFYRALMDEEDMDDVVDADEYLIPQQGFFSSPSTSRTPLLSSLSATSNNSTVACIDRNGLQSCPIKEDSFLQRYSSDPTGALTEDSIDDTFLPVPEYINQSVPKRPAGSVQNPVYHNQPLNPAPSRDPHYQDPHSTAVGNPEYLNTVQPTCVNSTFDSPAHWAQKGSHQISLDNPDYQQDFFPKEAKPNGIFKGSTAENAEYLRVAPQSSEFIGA
c-Src, sequence (P12931 whole entry): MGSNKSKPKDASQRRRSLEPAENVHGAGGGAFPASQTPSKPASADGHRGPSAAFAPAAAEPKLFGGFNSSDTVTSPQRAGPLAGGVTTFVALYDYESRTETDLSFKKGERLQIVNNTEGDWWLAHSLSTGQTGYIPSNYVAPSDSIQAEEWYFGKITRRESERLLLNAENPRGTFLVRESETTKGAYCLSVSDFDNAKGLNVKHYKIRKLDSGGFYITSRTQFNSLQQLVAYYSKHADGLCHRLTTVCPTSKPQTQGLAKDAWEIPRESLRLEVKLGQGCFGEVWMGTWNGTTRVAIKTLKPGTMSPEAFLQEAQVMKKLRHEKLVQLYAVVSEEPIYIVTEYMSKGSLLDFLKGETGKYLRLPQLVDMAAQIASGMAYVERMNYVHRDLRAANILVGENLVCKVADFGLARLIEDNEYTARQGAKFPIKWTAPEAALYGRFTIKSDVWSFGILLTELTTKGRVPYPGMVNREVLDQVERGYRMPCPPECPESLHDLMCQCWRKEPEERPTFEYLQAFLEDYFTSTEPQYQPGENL

| IC50 (Jurkat; MTT, 24 h treatment) | IC50 (K-562; MTT, 24 h treatment) | IC50 (EGFR) | IC50 (Jurkat; Homo sapiens, Jurkat, 24 h) | IC50 (c-Src) | IC50 (K-562; Homo sapiens, K562, 24 h) | IC50 (EGFR; [1]) | IC50 (c-Src; [2]) | Compound | IC50 (KG-1a; MTT, 24 h treatment) | IC50 (KG-1a; Homo sapiens, KG-1a, 24 h) | inhibition of STAT3 activation (STAT3) | activity at 10 µM (IL-6) | inhibition at 10 µM (SR cell line) | inhibition at 10 µM (RPMI-8226 cell line) |
| --- | --- | --- | --- | --- | --- | --- | --- | --- | --- | --- | --- | --- | --- | --- |
| – | – | 35.1 ± 1.36 µM | 78.7 ± 2.13 µM | 44.1 ± 3.5 µM | 75.4 ± 4.61 µM | – | – | O=C(CSc1nnc(-c2ccccc2)o1)Nc1ccc(C(=O)C=Cc2ccc(Cl)cc2)cc1 [Compound 8b, N-(4-(3-(4-Chlorophenyl)acryloyl)phenyl)-2-((5-phenyl-1,3,4-oxadiazol-2-yl)thio)acetamide] | – | 82.2 ± 4.56 µM | moderate activities | 30 to 75% | – | – |
| – | – | 64.3 ± 3.56 µM | 75.2 ± 1.25 µM | 57.3 ± 2.4 µM | 69.5 ± 5.15 µM | – | – | COc1ccc(C=CC(=O)c2ccc(NC(=O)CSc3nnc(-c4ccccc4)o3)cc2)cc1OC [Compound 8c, N-(4-(3-(3,4-Dimethoxyphenyl)acryloyl)phenyl)-2-((5-phenyl-1,3,4-oxadiazol-2-yl)thio)acetamide] | – | 95.2 ± 3.88 µM | – | 82 to 98% | – | – |
| 28.3 ± 0.62 µM | 22.8 ± 1.32 µM | – | – | – | – | 11.2 ± 1.25 µM | 13.4 ± 1.6 µM | COc1cc(C=CC(=O)c2ccc(NC(=O)CSc3nnc(-c4ccccc4)o3)cc2)cc(OC)c1OC [Compound 8d, N-(4-(3-(3.4.5-Trimethoxyphenyl)acryloyl)phenyl)-2-((5-phenyl-1,3,4-oxadiazol-2-yl)thio)acetamide] | 31.3 ± 1.05 µM | – | – | – | – | – |
| – | – | 59.4 ± 5.63 µM | > 100 µM | 74.4 ± 3.6 µM | 93.3 ± 5.21 µM | – | – | O=C(CSc1nnc(-c2ccc(Cl)cc2)o1)Nc1ccc(C(=O)C=Cc2ccccc2)cc1 [Compound 8e, 2-((5-(4-Chlorophenyl)-1,3,4-oxadiazol-2-yl)thio)-N-(4-cinnamoylphenyl)acetamide] | – | > 100 µM | – | 82 to 98% | 32.9 to 160% | 31.3 to 144% |
| – | – | 64.7 ± 3.65 µM | 88.6 ± 1.35 µM | 50.3 ± 3.5 µM | 82.3 ± 3.08 µM | – | – | O=C(CSc1nnc(-c2ccc(Cl)cc2)o1)Nc1ccc(C(=O)C=Cc2ccc(Cl)cc2)cc1 [Compound 8f, 2-((5-(4-Chlorophenyl)-1,3,4-oxadiazol-2-yl)thio)-N-(4-(3-(4-chloro-phenyl)acryloyl)phenyl)acetamide] | – | 91.5 ± 4.15 µM | – | 82 to 98% | – | – |
| – | – | 12.7 ± 1.25 µM | 41.2 ± 0.91 µM | 22.1 ± 2.15 µM | 13.1 ± 1.65 µM | – | – | COc1ccc(C=CC(=O)c2ccc(NC(=O)CSc3nnc(-c4ccc(Cl)cc4)o3)cc2)cc1 [Compound 8g, 2-(5-(4-Chlorophenyl)-1,3,4-oxadiazol-2-ylthio)-N-(4-(3-(4-methoxy-phenyl)acryloyl)phenyl)acetamide] | – | 55.6 ± 1.34 µM | – | – | – | – |
| – | – | 30.2 ± 2.35 µM | 78.1 ± 2.1 µM | 41.4 ± 4.5 µM | 72.1 ± 3.32 µM | – | – | COc1ccc(C=CC(=O)c2ccc(NC(=O)CSc3nnc(-c4ccc(Cl)cc4)o3)cc2)cc1OC [Compound 8h, 2-(5-(4-Chlorophenyl)-1,3,4-oxadiazol-2-ylthio)-N-(4-(3-(3,4-dimethoxy-phenyl)acryloyl)phenyl)acetamide] | – | 84.6 ± 5.21 µM | – | – | – | – |
| – | – | 29.3 ± 3.65 µM | 62.6 ± 1.37 µM | 43.7 ± 3.5 µM | 55.3 ± 4.89 µM | – | – | COc1cc(C=CC(=O)c2ccc(NC(=O)CSc3nnc(-c4ccc(Cl)cc4)o3)cc2)cc(OC)c1OC [Compound 8i, 2-(5-(4-Chlorophenyl)-1,3,4-oxadiazol-2-ylthio)-N-(4-(3-(3,4,5-trimethoxyphenyl)acryloyl)phenyl)acetamide] | – | 79 ± 3.02 µM | – | – | – | – |
| – | – | 11.5 ± 1.24 µM | 31.1 ± 0.46 µM | 25.3 ± 1.56 µM | 22.6 ± 2.34 µM | – | – | COc1ccc(-c2nnc(SCC(=O)Nc3ccc(C(=O)C=Cc4ccccc4)cc3)o2)cc1 [Compound 8j, 2-(5-(4-Methoxyphenyl)-1,3,4-oxadiazol-2-ylthio)-N-(4-(3-phenylacryloyl)phenyl)acetamide] | – | 25.2 ± 0.48 µM | – | – | – | 31.3 to 144% |
| – | – | 18.3 ± 2.35 µM | 62.7 ± 2.71 µM | 33.6 ± 2.35 µM | 58.4 ± 3.75 µM | – | – | COc1ccc(-c2nnc(SCC(=O)Nc3ccc(C(=O)C=Cc4ccc(Cl)cc4)cc3)o2)cc1 [Compound 8k, 2-(5-(4-Methoxyphenyl)-1,3,4-oxadiazol-2-ylthio)-N-(4-(3-(4-chloro-phenyl)acryloyl)phenyl)acetamide] | – | 71.1 ± 1.22 µM | – | – | – | – |
| – | – | 12.3 ± 1.35 µM | 33.3 ± 1.22 µM | 25 ± 3.46 µM | 35.2 ± 2.05 µM | – | – | COc1ccc(/C=C/C(=O)c2ccc(NC(=O)CSc3nnc(-c4ccc(OC)cc4)o3)cc2)cc1 [Compound 8l, 2-(5-(4-Methoxyphenyl)-1,3,4-oxadiazol-2-ylthio)-N-(4-((E)-3-(4-methoxyphenyl)acryloyl)phenyl)acetamide] | – | 38.3 ± 2.45 µM | – | – | – | – |
| 28.4 ± 0.85 µM | 23.1 ± 0.28 µM | – | – | – | – | 10.2 ± 0.36 µM | 12.5 ± 0.3 µM | COc1ccc(-c2nnc(SCC(=O)Nc3ccc(C(=O)C=Cc4ccc(OC)c(OC)c4)cc3)o2)cc1 [Compound 8m] | 31.5 ± 0.42 µM | – | – | – | – | – |
| – | – | 71.1 ± 3.25 µM | 94.1 ± 5.31 µM | 51.2 ± 5.6 µM | 58.4 ± 5.45 µM | – | – | COc1ccc(-c2nnc(SCC(=O)Nc3ccc(C(=O)C=Cc4ccccc4)cc3)o2)cc1OC [Compound 8o, N-(4-Cinnamoylphenyl)-2-((5-(3,4-dimethoxyphenyl)-1,3,4-oxadiazol-2-yl)thio)acetamide] | – | 65.6 ± 2.31 µM | – | 82 to 98% | – | – |
| – | – | 11.4 ± 1.54 µM | 31.9 ± 1.3 µM | 29.5 ± 1.23 µM | 40.2 ± 2.82 µM | – | – | COc1ccc(C=CC(=O)c2ccc(NC(=O)CSc3nnc(-c4ccc(OC)c(OC)c4)o3)cc2)cc1 [Compound 8q, 2-((5-(3,4-Dimethoxyphenyl)-1,3,4-oxadiazol-2-yl)thio)-N-(4-(3-(4-methoxyphenyl)acryloyl)phenyl)acetamide] | – | 45.3 ± 2.31 µM | moderate activities | 30 to 75% | – | – |
| – | – | 63.3 ± 2.36 µM | > 100 µM | 76.2 ± 3.65 µM | > 100 µM | – | – | COc1ccc(C=CC(=O)c2ccc(NC(=O)CSc3nnc(-c4ccc(OC)c(OC)c4)o3)cc2)cc1OC [Compound 8r, 2-((5-(3,4-Dimethoxyphenyl)-1,3,4-oxadiazol-2-yl)thio)-N-(4-(3-(3,4-di-methoxyphenyl)acryloyl)phenyl)acetamide] | – | 93.1 ± 1.14 µM | – | 82 to 98% | – | – |
| – | – | 22.3 ± 2.35 µM | 76.4 ± 1.31 µM | 40.2 ± 1.34 µM | 73.2 ± 3.72 µM | – | – | COc1cc(-c2nnc(SCC(=O)Nc3ccc(C(=O)C=Cc4ccccc4)cc3)o2)cc(OC)c1OC [Compound 8t, N-(4-Cinnamoylphenyl)-2-((5-(3,4,5-trimethoxyphenyl)-1,3,4-oxadiazol-2-yl)thio)acetamide] | – | 84.6 ± 1.28 µM | – | 30 to 75% | – | – |
| – | – | 55.4 ± 4.35 µM | > 100 µM | 53.1 ± 5.6 µM | 84.2 ± 4.36 µM | – | – | COc1cc(-c2nnc(SCC(=O)Nc3ccc(C(=O)C=Cc4ccc(Cl)cc4)cc3)o2)cc(OC)c1OC [Compound 8u, N-(4-(3-(4-Chlorophenyl)acryloyl)phenyl)-2-((5-(3,4,5-trimethoxy-phenyl)-1,3,4-oxadiazol-2-yl)thio)acetamide] | – | 95.7 ± 2.48 µM | – | 82 to 98% | – | – |
| – | – | 48.3 ± 2.36 µM | > 100 µM | 60.3 ± 2.5 µM | 90.3 ± 2.91 µM | – | – | COc1ccc(C=CC(=O)c2ccc(NC(=O)CSc3nnc(-c4cc(OC)c(OC)c(OC)c4)o3)cc2)cc1OC [Compound 8w, N-(4-(3-(3,4-Dimethoxyphenyl)acryloyl)phenyl)-2-((5-(3,4,5-trimethoxyphenyl)-1,3,4-oxadiazol-2-yl)thio)acetamide] | – | > 100 µM | – | 82 to 98% | – | – |
| – | – | 20.5 ± 1.35 µM | 69.17 ± 0.15 µM | 35.1 ± 3.26 µM | 62.1 ± 3.07 µM | – | – | COc1cc(C=CC(=O)c2ccc(NC(=O)CSc3nnc(-c4cc(OC)c(OC)c(OC)c4)o3)cc2)cc(OC)c1OC [Compound 8x, 2-((5-(3,4,5-Trimethoxyphenyl)-1,3,4-oxadiazol-2-yl)thio)-N-(4-(3-(3,4,5-trimethoxyphenyl)acryloyl)phenyl)acetamide] | – | 71.5 ± 1.18 µM | moderate activities | 30 to 75% | 32.9 to 160% | 31.3 to 144% |

| Compound | IC50 (Jurkat; MTT, 24 h treatment) | IC50 (K-562; MTT, 24 h treatment) | IC50 (EGFR) | IC50 (Jurkat; Homo sapiens, Jurkat, 24 h) | IC50 (c-Src) | IC50 (K-562; Homo sapiens, K562, 24 h) | IC50 (EGFR; [1]) | IC50 (c-Src; [2]) | IC50 (KG-1a; MTT, 24 h treatment) | IC50 (KG-1a; Homo sapiens, KG-1a, 24 h) | inhibition of STAT3 activation (STAT3) | activity at 10 µM (IL-6) | inhibition at 10 µM (SR cell line) | inhibition at 10 µM (RPMI-8226 cell line) |
| --- | --- | --- | --- | --- | --- | --- | --- | --- | --- | --- | --- | --- | --- | --- |
| N.N.[Cl][Pt][Cl] [Cisplatin, reference compound] | 15.1 ± 1.35 µM | 3.21 ± 0.45 µM | – | – | – | – | – | – | 12.2 ± 3.41 µM | – | – | – | – | – |

Reference: article PMC6923798 (Bioorganic chemistry, 2018)
